According to ChEMBL document CHEMBL4038284, “Synthesis of novel quinoline-based 4,5-dihydro-1H-pyrazoles as potential anticancer, antifungal, antibacterial and antiprotozoal agents” (Eur J Med Chem, 2017):
≈ marks a conversion by molar mass, not a printed value.

Experiments:
Candida albicans [1] = experiment: Growth inhibition of Candida albicans ATCC 10231 at 3.4 ug/ml incubated for 48 hrs under dark condition by broth microdilution method relative to control; type: functional; conditions: ATCC 10231, 48 h, read-out: GI
Cryptococcus neoformans [2] = experiment: Growth inhibition of Cryptococcus neoformans ATCC 32264 at 250 ug/ml incubated for 48 hrs under dark condition by broth microdilution method relative to control; type: functional; conditions: ATCC 32264, 48 h, read-out: GI
Outline: (§1)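 CLSI M27-A3 broth microdilution in RPMI-1640, DMSO ≤1%. Inoculum 1-5 × 10^3 CFU/mL. Incubated 48 h at 30 °C, dark. % inhibition = 100 − (OD405 test − sterility control)/(OD405 growth control − sterility control), with growth and sterility control wells. Triplicate.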

Trypanosoma cruzi = experiment: Antitrypanosomal activity against Trypanosoma cruzi Tulahuen intracellular amastigote harboring LacZ infected in human U937 cells after 72 hrs by CPRG/Nonidet reagent based spectrophotometric method; type: functional, cell-based; conditions: U-937, 72 h
Outline: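 U-937 cells at 2.5 × 10^5 cells/mL in RPMI-1640 with 10% serum and 0.1 µg/mL PMA were infected with β-galactosidase-transfected Tulahuen epimastigotes at 5 parasites per cell. Infected cells were exposed to 50, 12.5, 3.125 and 0.78 µg/mL for 72 h. CPRG (100 uM) and 0.1% Nonidet P-40 were added for 3 h, read at 570 nm. EC50 by Probit. Triplicate, at least two experiments; benznidazole as reference.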

Staphylococcus aureus [3] = experiment: Antibacterial activity against vancomycin-intermediate Staphylococcus aureus after 24 hrs by resazurin dye based microdilution assay; type: functional
Outline: (§2)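 MIC taken as the lowest concentration giving visible inhibition and/or by resazurin (1 mg/mL). Gentamicin was the control. Run in duplicate, repeated at least three times.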

Candida albicans [4] = experiment: Growth inhibition of Candida albicans ATCC 10231 at 125 ug/ml incubated for 48 hrs under dark condition by broth microdilution method relative to control; type: functional; conditions: ATCC 10231, 48 h, read-out: GI; outline: as §1
Klebsiella pneumoniae [5] = experiment: Antibacterial activity against carbapenemase positive Klebsiella pneumoniae BAA 1705 after 24 hrs by resazurin dye based microdilution assay; type: functional; conditions: BAA 1705, 24 h; outline: as §2
Candida albicans [6] = experiment: Antifungal activity against Candida albicans ATCC 10231 incubated for 48 hrs under dark condition by broth microdilution method; type: functional; conditions: ATCC 10231, 48 h
Outline: (§3)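 CLSI M27-A3 broth microdilution in RPMI-1640, DMSO ≤1%, compounds at 250-0.98 µg/mL final. Inoculum 1-5 × 10^3 CFU/mL. Incubated 48 h at 30 °C in a moist dark chamber, read at OD405. MIC80 and MIC50 taken from % inhibition dose-response curves (mean ± SEM, triplicate). Amphotericin B was the positive control.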

Cryptococcus neoformans [7] = experiment: Growth inhibition of Cryptococcus neoformans ATCC 32264 at 125 ug/ml incubated for 48 hrs under dark condition by broth microdilution method relative to control; type: functional; conditions: ATCC 32264, 48 h, read-out: GI; outline: as §1
Candida albicans [8] = experiment: Growth inhibition of Candida albicans ATCC 10231 at 250 ug/ml incubated for 48 hrs under dark condition by broth microdilution method relative to control; type: functional; conditions: ATCC 10231, 48 h, read-out: GI; outline: as §1
Cryptococcus neoformans [9] = experiment: Growth inhibition of Cryptococcus neoformans ATCC 32264 at 15.62 ug/ml incubated for 48 hrs under dark condition by broth microdilution method relative to control; type: functional; conditions: ATCC 32264, 48 h, read-out: GI; outline: as §1
Leishmania panamensis = experiment: Antileshmanial activity against EpiR/GFP fused Leishmania panamensis MHOM/CO/87/UA140 intracellular amastigotes infected in human […] cells after 72 hrs by flow cytometric method; type: functional, cell-based; conditions: MHOM/CO/87/UA140, 72 h
Outline: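 PMA-treated U-937 cells (3 × 10^5 cells/mL) infected with stationary-phase GFP L. panamensis promastigotes (15:1), 3 h at 34 °C, then washed. After 24 h, compounds added at 50, 12.5, 3.125 and 0.78 µg/mL for 72 h at 37 °C. EC50 by Probit; triplicate, two experiments.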

Cryptococcus neoformans [10] = experiment: Antifungal activity against Cryptococcus neoformans ATCC 32264 incubated for 48 hrs under dark condition by broth microdilution method; type: functional; conditions: ATCC 32264, 48 h; outline: as §3
Cryptococcus neoformans [11] = experiment: Growth inhibition of Cryptococcus neoformans ATCC 32264 at 7.8 ug/ml incubated for 48 hrs under dark condition by broth microdilution method relative to control; type: functional; conditions: ATCC 32264, 48 h, read-out: GI; outline: as §1
Cryptococcus neoformans [12] = experiment: Growth inhibition of Cryptococcus neoformans ATCC 32264 at 31.25 ug/ml incubated for 48 hrs under dark condition by broth microdilution method relative to control; type: functional; conditions: ATCC 32264, 48 h, read-out: GI; outline: as §1
Plasmodium falciparum = experiment: Antiplasmodial activity against chloroquine-sensitive Plasmodium falciparum 3D7 assessed as reduction in parasitic LDH activity after 48 hrs by Malstat reagent based […] method; type: functional; conditions: 3D7, 48 h
Outline: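 Unsynchronized P. falciparum 3D7 at 0.5% parasitemia and 1% hematocrit in RPMI with 3% Albumax II. Exposed to 100, 25, 6.25 and 1.56 µg/mL for 48 h at 37 °C under 90% N2/5% CO2/5% O2. After three freeze-thaw cycles, LDH measured with Malstat and NBT/PES, 1 h in the dark, read at 650 nm. IC50 by Probit; triplicate, ≥2 experiments.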

Pseudomonas aeruginosa = experiment: Antibacterial activity against Pseudomonas aeruginosa ATCC 27853 after 24 hrs by resazurin dye based microdilution assay; type: functional; conditions: ATCC 27853, 24 h; outline: as §2
Escherichia coli = experiment: Antibacterial activity against Escherichia coli ATCC 25922 after 24 hrs by resazurin dye based microdilution assay; type: functional; conditions: ATCC 25922, 24 h; outline: as §2
Staphylococcus aureus [13] = experiment: Antibacterial activity against methicillin-sensitive Staphylococcus aureus ATCC 25923 after 24 hrs by resazurin dye based microdilution assay; type: functional; conditions: ATCC 25923, 24 h; outline: as §2
Staphylococcus aureus [14] = experiment: Antibacterial activity against methicillin-resistant Staphylococcus aureus ATCC 43300 after 24 hrs by resazurin dye based microdilution assay; type: functional; conditions: ATCC 43300, 24 h
Outline: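 Broth microdilution in Mueller Hinton broth, inoculum 5 × 10^5 – 8 × 10^5. Compound stocks diluted in MHB with 5% DMSO and 0.1% Tween 80. Incubation 24 h at 35-37 °C. MIC is the lowest concentration with visible growth inhibition and/or by resazurin (1 mg/mL) read-out. Gentamicin as control. Run in duplicate, replicated at least three times.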

Candida albicans [15] = experiment: Growth inhibition of Candida albicans ATCC 10231 at 7.8 ug/ml incubated for 48 hrs under dark condition by broth microdilution method relative to control; type: functional; conditions: ATCC 10231, 48 h, read-out: GI; outline: as §1
Neisseria gonorrhoeae = experiment: Antibacterial activity against beta lactamase positive Neisseria gonorrhoeae ATCC 31426 by oxidase test; type: functional
Outline: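 Agar dilution MIC on GC agar with 1% isovitalex containing increasing compound concentrations. Plates inoculated with about 1×10^4 CFU (5 µL). MIC is the lowest concentration that inhibited growth, with growth confirmed by oxidase test. Run in duplicate, repeated at least three times.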

Cryptococcus neoformans [16] = experiment: Growth inhibition of Cryptococcus neoformans ATCC 32264 at 3.4 ug/ml incubated for 48 hrs under dark condition by broth microdilution method relative to control; type: functional; conditions: ATCC 32264, 48 h, read-out: GI
U-937 = experiment: Cytotoxicity against human U937 cells after 72 hrs by MTT assay; type: cell-based; conditions: u-937, 72 h
Outline: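 Exponentially growing U-937 at 1 × 10^5 cells/mL in RPMI-1640 with 10% FBS were exposed to 200, 50, 12.5 and 3.125 µg/mL for 72 h at 37 °C, 5% CO2. MTT for 3 h, stopped with isopropanol/SDS, formazan read at 570 nm, blank-corrected. LC50 by Probit from % viability against untreated cells. Triplicate, at least two independent experiments.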

Candida albicans [17] = experiment: Growth inhibition of Candida albicans ATCC 10231 at 62.5 ug/ml incubated for 48 hrs under dark condition by broth microdilution method relative to control; type: functional; conditions: ATCC 10231, 48 h, read-out: GI; outline: as §1
Klebsiella pneumoniae [18] = experiment: Antibacterial activity against ESBL positive Klebsiella pneumoniae ATCC 700603 after 24 hrs by resazurin dye based microdilution assay; type: functional; conditions: Klebsiella pneumoniae, 700603, 24 h; outline: as §2
Candida albicans [19] = experiment: Growth inhibition of Candida albicans ATCC 10231 at 31.25 ug/ml incubated for 48 hrs under dark condition by broth microdilution method relative to control; type: functional; conditions: ATCC 10231, 48 h, read-out: GI; outline: as §1
Cryptococcus neoformans [20] = experiment: Growth inhibition of Cryptococcus neoformans ATCC 32264 at 62.5 ug/ml incubated for 48 hrs under dark condition by broth microdilution method relative to control; type: functional; conditions: ATCC 32264, 48 h, read-out: GI; outline: as §1
Candida albicans [21] = experiment: Growth inhibition of Candida albicans ATCC 10231 at 15.62 ug/ml incubated for 48 hrs under dark condition by broth microdilution method relative to control; type: functional; conditions: ATCC 10231, 48 h, read-out: GI; outline: as §1

Structure (SMILES)	inhibition of growth at 3.4 µg/mL (Candida albicans [1])	inhibition of growth at 250 µg/mL (Cryptococcus neoformans [2])	EC50 (Trypanosoma cruzi)	MIC (Staphylococcus aureus [3])	inhibition of growth at 125 µg/mL (Candida albicans [4])	MIC (Klebsiella pneumoniae [5])	MIC50 (Candida albicans [6])	MIC80 (Candida albicans [6])	inhibition of growth at 125 µg/mL (Cryptococcus neoformans [7])	inhibition of growth at 250 µg/mL (Candida albicans [8])	inhibition of growth at 15.62 µg/mL (Cryptococcus neoformans [9])	EC50 (Leishmania panamensis)	MIC50 (Cryptococcus neoformans [10])	MIC80 (Cryptococcus neoformans [10])	inhibition of growth at 7.8 µg/mL (Cryptococcus neoformans [11])	inhibition of growth at 31.25 µg/mL (Cryptococcus neoformans [12])	EC50 (Plasmodium falciparum)	MIC (Pseudomonas aeruginosa)	MIC (Escherichia coli)	MIC (Staphylococcus aureus [13])	also measured
Clc1ccc2c(Nc3cccc(C4CC(c5ccccc5)=NN4c4ccccc4)c3)ccnc2c1 (stereo not given)	3.1%	52.3%	39.2 µg/mL (≈ 82.5 µM)	> 1000 µg/mL	32.4%	> 1000 µg/mL	250 µg/mL (≈ 526 µM)	≥ 250 µg/mL	26.5%	53%	18.4%	22.7 µg/mL (≈ 47.7 µM)	250 µg/mL (≈ 526 µM)	≥ 250 µg/mL	13.6%	20.4%	13.4 µg/mL (≈ 28.1 µM)	> 1000 µg/mL	> 1000 µg/mL	> 1000 µg/mL	MIC (Staphylococcus aureus [14]): > 1000 µg/mL; inhibition of growth at 7.8 µg/mL (Candida albicans [15]): 5.03%; MIC (Neisseria gonorrhoeae): > 1000 µg/mL; inhibition of growth at 3.4 µg/mL (Cryptococcus neoformans [16]): 9.75%; LC50 (U-937): > 200 µg/mL; inhibition of growth at 62.5 µg/mL (Candida albicans [17]): 20.1%; MIC (Klebsiella pneumoniae [18]): > 1000 µg/mL; inhibition of growth at 31.25 µg/mL (Candida albicans [19]): 11%; inhibition of growth at 62.5 µg/mL (Cryptococcus neoformans [20]): 20.5%; inhibition of growth at 15.62 µg/mL (Candida albicans [21]): 8.69%
O=CN1N=C(c2ccc(Br)cc2)CC1c1cccc(Nc2ccnc3cc(Cl)ccc23)c1 (stereo not given)	5.76%	100%	1.24 µg/mL (≈ 2.45 µM)	> 1000 µg/mL	31.4%	> 1000 µg/mL	250 µg/mL (≈ 494 µM)	≥ 250 µg/mL	60.9%	58.7%	44.2%	2.41 µg/mL (≈ 4.76 µM)	62.5 µg/mL (≈ 124 µM)	250 µg/mL (≈ 494 µM)	39.1%	44.5%	15.7 µg/mL (≈ 31 µM)	> 1000 µg/mL	> 1000 µg/mL	> 1000 µg/mL	MIC (Staphylococcus aureus [14]): > 1000 µg/mL; inhibition of growth at 7.8 µg/mL (Candida albicans [15]): 8.36%; MIC (Neisseria gonorrhoeae): > 1000 µg/mL; inhibition of growth at 3.4 µg/mL (Cryptococcus neoformans [16]): 24.2%; LC50 (U-937): 0.6 µg/mL (≈ 1.19 µM); inhibition of growth at 62.5 µg/mL (Candida albicans [17]): 25.3%; MIC (Klebsiella pneumoniae [18]): > 1000 µg/mL; inhibition of growth at 31.25 µg/mL (Candida albicans [19]): 19.2%; inhibition of growth at 62.5 µg/mL (Cryptococcus neoformans [20]): 53.5%; inhibition of growth at 15.62 µg/mL (Candida albicans [21]): 13%
